Test results taken from ChEMBL document CHEMBL4145543, “Synthesis and pharmacological evaluation of 6,7-dimethoxy-1,2,3,4-tetrahydroisoquinoline derivatives as sigma-2 receptor ligands” (Eur J Med Chem, 2018).

tested on: Huh-7; assay: Cytotoxicity against human HuH7 cells after 48 hrs by CCK8 assay; type: functional, cell-based; settings: Huh-7, 48 h
Procedure, shortened: (§1)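 Exponentially growing Huh7 or KYSE-140 cells seeded at 4,000 cells/well, adhered overnight, then exposed to 6 concentrations for 48 h; DMSO vehicle control. CCK-8 added, 2 h at 37 °C in dark, absorbance at 450 nm. Viability as percent of control OD; IC50 by curve fitting, at least three experiments.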

Row | Structure (SMILES) | IC50
1 | COc1ccc(C(O)CCCCN2CCc3cc(OC)c(OC)cc3C2)c(C)c1 (centres undefined) | 12500 nM
2 | COc1cc2c(cc1OC)CN(CCCCn1cnc3cc(OC)c(OC)cc3c1=O)CC2 | > 100 nM
3 | COc1cc2c(cc1OC)CN(CCCCn1cnc3cc(Cl)c([N+](=O)[O-])cc3c1=O)CC2 | > 100 nM
4 | COc1ccc(C(=O)CCCCN2CCc3cc(OC)c(OC)cc3C2)c(OC)c1 | > 100 nM
5 | COc1ccc(C(=O)CCCCN2CCc3cc(OC)c(OC)cc3C2)c(C)c1 | > 100 nM

target: T1, Sigma intracellular receptor 2 (Rattus norvegicus, UniProt Q5U3Y7); assay: Displacement of [3H]DTG from sigma-2 receptor in Sprague-Dawley rat liver membranes after 120 mins in presence of (+)-pentazocine by microbeta scintillation counting method; type: cell membranes, Membrane; settings: not given
T1 sequence (Q5U3Y7 whole entry): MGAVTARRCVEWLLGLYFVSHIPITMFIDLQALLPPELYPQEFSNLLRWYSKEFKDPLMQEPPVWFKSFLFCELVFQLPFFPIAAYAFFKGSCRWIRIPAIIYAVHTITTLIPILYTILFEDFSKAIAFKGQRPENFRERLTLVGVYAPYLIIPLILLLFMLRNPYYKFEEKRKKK

Row | Structure (SMILES) | Ki
6 | COc1ccc(C(O)CCCCN2CCc3cc(OC)c(OC)cc3C2)c(OC)c1 (centres undefined) | 6.2 nM
7 | COc1ccc(C(O)CCCCN2CCc3cc(OC)c(OC)cc3C2)c(C)c1 (centres undefined) | 5.2 nM
8 | COc1cc2c(cc1OC)CN(CCCCn1cnc3cc(OC)c(OC)cc3c1=O)CC2 | 43.8 nM
9 | COc1cc2c(cc1OC)CN(CCCCn1cnc3cc(Cl)c([N+](=O)[O-])cc3c1=O)CC2 | > 1000 nM
10 | COc1ccc(C(=O)CCCCN2CCc3cc(OC)c(OC)cc3C2)c(OC)c1 | 5.8 nM
11 | COc1ccc(C(=O)CCCCN2CCc3cc(OC)c(OC)cc3C2)c(C)c1 | 5.1 nM

target: Sigma non-opioid intracellular receptor 1 (Homo sapiens, UniProt Q99720); assay: Binding affinity to sigma-1 receptor (unknown origin); settings: not given
Sequence (Q99720 whole entry): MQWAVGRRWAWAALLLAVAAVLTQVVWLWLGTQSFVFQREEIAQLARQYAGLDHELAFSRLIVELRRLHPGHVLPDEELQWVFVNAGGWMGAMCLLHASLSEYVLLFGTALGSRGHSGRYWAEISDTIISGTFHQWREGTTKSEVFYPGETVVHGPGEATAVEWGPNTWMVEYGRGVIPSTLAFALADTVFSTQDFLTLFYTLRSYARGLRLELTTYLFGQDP

Row | Structure (SMILES) | Ki
12 | COc1ccc(C)cc1NC(=O)OC1C[C@H]2CCC[C@H](C1)N2CCCCCCN (some centres undefined) | 1420 nM
13 | CC[C@H]1C[C@@H]2C[C@H]3c4[nH]c5ccc(OC)cc5c4CCN(C2)[C@@H]13 | 9310 nM
14 | c1ccc2c(c1)c1ccccc1n2CCCN1CCN(C2CCCCC2)CC1 | 3450 nM
15 | COc1cc2c(cc1OC)CN(CCCCNC(=O)c1cc(I)cc(OC)c1OCC[18F])CC2 | 2150 nM
16 | CCn1c(=O)n(C(=O)NC2C[C@@H]3CC[C@@H](C2)N3C)c2ccccc21 (some centres undefined) | 6300 nM

target: Sigma intracellular receptor 2 (Homo sapiens, UniProt Q5BJF2); assay: Binding affinity to sigma-2 receptor (unknown origin); settings: not given
Sequence (Q5BJF2 whole entry): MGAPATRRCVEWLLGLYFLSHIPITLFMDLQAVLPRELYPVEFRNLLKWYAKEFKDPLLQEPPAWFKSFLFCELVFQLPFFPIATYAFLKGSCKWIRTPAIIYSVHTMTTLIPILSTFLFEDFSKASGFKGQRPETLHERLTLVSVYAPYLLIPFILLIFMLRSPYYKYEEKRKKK

Row | Structure (SMILES) | Ki
17 | COc1ccc(C)cc1NC(=O)OC1C[C@H]2CCC[C@H](C1)N2CCCCCCN (some centres undefined) | 5.19 nM
18 | CC[C@H]1C[C@@H]2C[C@H]3c4[nH]c5ccc(OC)cc5c4CCN(C2)[C@@H]13 | 90.4 nM
19 | c1ccc2c(c1)c1ccccc1n2CCCN1CCN(C2CCCCC2)CC1 | 12.6 nM
20 | COc1cc2c(cc1OC)CN(CCCCNC(=O)c1cc(I)cc(OC)c1OCC[18F])CC2 | 0.26 nM
21 | CCn1c(=O)n(C(=O)NC2C[C@@H]3CC[C@@H](C2)N3C)c2ccccc21 (some centres undefined) | 32 nM

target: T2, Sigma intracellular receptor 2 (Rattus norvegicus) (UniProt Q5U3Y7); assay: Displacement of [3H]DTG from sigma-2 receptor in Sprague-Dawley rat liver membranes at 1 uM after 120 mins in presence of (+)-pentazocine by microbeta scintillation counting method relative to control; type: cell membranes; settings: Membrane
T2 sequence (whole entry): T1 sequence (Q5U3Y7 whole entry)
Procedure, shortened: (§2)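 Single-point screen at 1 µM for displacement of [3H](+)-pentazocine (sigma-1, guinea pig brain membranes) or [3H]-DTG (sigma-2, rat liver membranes, with 100 nM (+)-pentazocine); 25 °C, pH 8.0 Tris buffer. Hits were defined as >50% displacement.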

Row | Structure (SMILES) | inhibition
22 | COc1ccc(C(O)CCCCN2CCc3cc(OC)c(OC)cc3C2)c(OC)c1 (centres undefined) | > 50%
23 | COc1ccc(C(O)CCCCN2CCc3cc(OC)c(OC)cc3C2)c(C)c1 (centres undefined) | > 50%
24 | COc1cc2c(cc1OC)CN(CCCCn1cnc3cc(OC)c(OC)cc3c1=O)CC2 | > 50%
25 | COc1cc2c(cc1OC)CN(CCCCn1cnc3cc(Cl)c([N+](=O)[O-])cc3c1=O)CC2 | > 50%
26 | COc1ccc(C(=O)CCCCN2CCc3cc(OC)c(OC)cc3C2)c(OC)c1 | > 50%
27 | COc1ccc(C(=O)CCCCN2CCc3cc(OC)c(OC)cc3C2)c(C)c1 | > 50%

tested on: KYSE-140; assay: Cytotoxicity against human KYSE-140 cells after 48 hrs by CCK8 assay; type: functional, cell-based; settings: KYSE-140, 48 h; procedure, shortened: as §1

Row | Structure (SMILES) | IC50
28 | COc1ccc(C(O)CCCCN2CCc3cc(OC)c(OC)cc3C2)c(C)c1 (centres undefined) | 14900 nM
29 | COc1cc2c(cc1OC)CN(CCCCn1cnc3cc(OC)c(OC)cc3c1=O)CC2 | > 100 nM
30 | COc1cc2c(cc1OC)CN(CCCCn1cnc3cc(Cl)c([N+](=O)[O-])cc3c1=O)CC2 | > 100 nM
31 | COc1ccc(C(=O)CCCCN2CCc3cc(OC)c(OC)cc3C2)c(OC)c1 | 88300 nM
32 | COc1ccc(C(=O)CCCCN2CCc3cc(OC)c(OC)cc3C2)c(C)c1 | > 100 nM

target: Sigma non-opioid intracellular receptor 1 (Cavia porcellus) (UniProt Q60492); assay: Displacement of [3H]-(+)-pentazocine from sigma-1 receptor in guinea pig brain membranes at 1 uM after 120 mins by microbeta scintillation counting method relative to control; type: cell membranes; settings: Membrane; procedure, shortened: as §2
Sequence (Q60492 whole entry): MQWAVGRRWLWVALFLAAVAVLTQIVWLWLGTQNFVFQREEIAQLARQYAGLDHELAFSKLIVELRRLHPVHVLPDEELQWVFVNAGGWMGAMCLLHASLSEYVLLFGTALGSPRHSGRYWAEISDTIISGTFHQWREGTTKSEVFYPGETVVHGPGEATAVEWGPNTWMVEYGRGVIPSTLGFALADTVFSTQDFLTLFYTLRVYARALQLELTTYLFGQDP

Row | Structure (SMILES) | inhibition
33 | COc1ccc(C(O)CCCCN2CCc3cc(OC)c(OC)cc3C2)c(OC)c1 (centres undefined) | > 50%
34 | COc1ccc(C(O)CCCCN2CCc3cc(OC)c(OC)cc3C2)c(C)c1 (centres undefined) | > 50%
35 | COc1cc2c(cc1OC)CN(CCCCn1cnc3cc(OC)c(OC)cc3c1=O)CC2 | > 50%
36 | COc1cc2c(cc1OC)CN(CCCCn1cnc3cc(Cl)c([N+](=O)[O-])cc3c1=O)CC2 | > 50%
37 | COc1ccc(C(=O)CCCCN2CCc3cc(OC)c(OC)cc3C2)c(OC)c1 | > 50%
38 | COc1ccc(C(=O)CCCCN2CCc3cc(OC)c(OC)cc3C2)c(C)c1 | > 50%

tested on: not listed separately; assay: Selectivity ratio of Ki for sigma-1 receptor in guinea pig brain membranes to Ki for sigma-2 receptor in Sprague-Dawley rat liver membranes; type: cell membranes; settings: not given

Row | Structure (SMILES) | Ratio Ki
39 | COc1ccc(C(O)CCCCN2CCc3cc(OC)c(OC)cc3C2)c(OC)c1 (centres undefined) | > 161
40 | COc1ccc(C(O)CCCCN2CCc3cc(OC)c(OC)cc3C2)c(C)c1 (centres undefined) | > 192
41 | COc1cc2c(cc1OC)CN(CCCCn1cnc3cc(OC)c(OC)cc3c1=O)CC2 | > 22.8
42 | COc1ccc(C(=O)CCCCN2CCc3cc(OC)c(OC)cc3C2)c(OC)c1 | 5.6
43 | COc1ccc(C(=O)CCCCN2CCc3cc(OC)c(OC)cc3C2)c(C)c1 | > 196

target: Sigma non-opioid intracellular receptor 1 (Cavia porcellus, UniProt Q60492); assay: Displacement of [3H]-(+)-pentazocine from sigma-1 receptor in guinea pig brain membranes after 120 mins by microbeta scintillation counting method; type: cell membranes, Membrane; settings: not given
Sequence (Q60492 whole entry): as above
Procedure, shortened: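 Guinea pig brain membranes (frozen brains minus cerebellum; 300 µg) incubated with 6 nM [3H]-(+)-pentazocine stock (~42 Ci/mmol), 50 mM Tris-HCl pH 8.0, 25 °C, 120 min. Compounds from ethanol, 0.1-1000 nM, 10 points. Ice-cold 10 mM Tris stop, GF/B filtration, scintillation counting. Nonspecific defined with (+)-pentazocine or haloperidol (10 µM).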

Row | Structure (SMILES) | Ki
44 | COc1ccc(C(O)CCCCN2CCc3cc(OC)c(OC)cc3C2)c(OC)c1 (centres undefined) | > 1000 nM
45 | COc1ccc(C(O)CCCCN2CCc3cc(OC)c(OC)cc3C2)c(C)c1 (centres undefined) | > 1000 nM
46 | COc1cc2c(cc1OC)CN(CCCCn1cnc3cc(OC)c(OC)cc3c1=O)CC2 | > 1000 nM
47 | COc1cc2c(cc1OC)CN(CCCCn1cnc3cc(Cl)c([N+](=O)[O-])cc3c1=O)CC2 | > 1000 nM
48 | COc1ccc(C(=O)CCCCN2CCc3cc(OC)c(OC)cc3C2)c(OC)c1 | 32.9 nM
49 | COc1ccc(C(=O)CCCCN2CCc3cc(OC)c(OC)cc3C2)c(C)c1 | > 1000 nM
